Screening results as filed in PubChem.
An excerpt weighted towards active compounds, which were near 1.7% of everything screened.
STEP inh – STEP (human) phosphatase inhibition; P54829; recombinant STEP, OMFP fluorogenic substrate, fluorescence; inhibition, % at 20 µM; 360,000 compounds, 0.25% hits;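 active means inhibition at 20 µM, scaled per plate between control wells, above about 37%, limit read from the data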;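 further: 0% = DMSO with enzyme and substrate and 100% = substrate only without enzyme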
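Measure: Control-normalized % inhibition with plate pattern correction | Test system: STEP phosphatase, cell-free reaction | Medium: pH 6.0 Bis-Tris with DTT and Tween 20 | Technique: Fluorescence, 480/540 nm | Times: Reaction 20 min, ambient temperature | Doses: Single compound dose of 20 µM, 1% DMSO final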
Scp-1 inhibitor – blocks human Scp-1 phosphatase activity. Q9GZU7. Recombinant Scp1, phosphopeptide, malachite green phosphate absorbance. inhibition, % at 20 µM. 340,000 compounds, 0.88% hits;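 active means inhibition above about 50% at 20 µM, limit read from the data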;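 further: plate controls were DMSO wells with enzyme for no effect and wells lacking enzyme for full effect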
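System: truncated SCP-1 phosphatase (76-261aa); medium: Tris acetate buffer pH 5.5 with MgCl2 and Tween-20; incubation: 45 min room-temperature reaction, 5 min colour, 30 min stabiliser; compound: single 20 µM dose, 1% DMSO; reagent: Phosphorylated 17-residue peptide substrate; read-out: % inhibition at 20 µM; technique: colorimetric free-phosphate detection, absorbance 630 nm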
SUMO1 PPI mod – alters human SUMO1 binding to SIM partners. P63165. SUMO1 binding to a labelled peptide, TR-FRET, 1 h. inhibition, % at 20 µM. 360,000 compounds, 0.33% hits. AID 602429; in the data active means inhibition above about 37%
LMPTP inh – blocks human LMPTP phosphatase; recombinant LMPTP-A, OMFP fluorogenic substrate, fluorescence intensity; inhibition, % at 20 µM; P24666; 360,000 compounds, 0.22% hits;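 active means compounds that cut the enzyme signal by at least half of the control window in the single-dose screen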;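 further: plate controls were DMSO wells with enzyme plus substrate for no effect and substrate without enzyme for full effect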
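Test system: LMPTP-A, protein tyrosine phosphatase of low molecular weight; Input: 0.625 nM enzyme; Incubation: 50 min dark incubation at room temperature; Signal: endpoint fluorescence intensity from OMFP dephosphorylation; Read-out basis: % inhibition versus control wells.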
DNMT1 inh – blocks human DNA methyltransferase DNMT1. DNMT1 molecular beacon, Hinp1I cleavage, fluorescence. inhibition (reported as % activation of signal), % at 10 µM. 360,000 compounds, 0.83% hits. AID 588458; in the data active means inhibition above about 50%
Scp1 confirm – Scp-1 (human) inhibition, single-dose confirmed. shares compounds with Scp-1 inhibitor. recombinant SCP-1 catalytic domain, phosphate release, malachite green absorbance. inhibition, % at 20 µM. 2,500 compounds, 61% hits. AID 540281;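 further: plate controls were DMSO with enzyme for no effect and buffer wells lacking enzyme for full effect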
Scp-1 MG ctr – counter-screen for Scp-1 inhibitors: colorimetric interference | Colorimetric interference counterscreen, malachite green absorbance 630 nm | AID 540313 | shares compounds with Scp-1 inhibitor | apparent inhibition (interference), % at 20 µM | 2,500 tested, under 10 active;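 further: compounds added after enzyme reaction finished so only phosphate colour detection is probed; plate controls were DMSO wells with completed Scp-1 reaction for no effect and substrate wells lacking enzyme for full effect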
Scp1 DSF – Scp-1 (human) binding by thermal shift; thermal shift relative to vanadate control, % at 40 µM; 1,500 compounds, 25% hits; shares compounds with Scp-1 inhibitor; Recombinant SCP1, Sypro Orange thermal shift Tm;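 active means substances whose mean melting-temperature shift, as a percentage of the reference inhibitor's shift, reaches about 5.3%, limit read from the data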;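 further: 0% = Tm of DMSO wells and 100% = Tm with sodium orthovanadate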
Numbers without * were called inactive; · = no result given.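 How the source made its calls, unless noted: active means inhibition of at least 30% at 20 µM; inactive means the rest.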

SMILES	STEP inh	Scp-1 inhibitor	SUMO1 PPI mod	LMPTP inh	DNMT1 inh	Scp1 confirm	Scp-1 MG ctr	others
COc1ccccc1CNc1nc(NCc2cccc(OC)c2OC)c2sccc2n1	1.6	·	-3.6	37.1	-6.0	·	·
CC(C)CC1NC(=O)c2cc3ccccc3cc2-n2c1nc1cc(Cl)ccc1c2=O (stereo unspecified)	-3.1	·	-5.5	-4.1	-9.9	·	·
CCOc1c(Br)cc(Br)cc1/C=C1\SC(N)=NC1=O	2.2	85.1*	2.9	0.2	16.9	8.6	-13.1
O=C(c1cc2c(s1)CCCC2)N1CCN(Cc2ccc3c(c2)OCO3)CC1	1.4	-4.9	-1.4	-2.7	-1.4	·	·
Cc1cccc(NC(=O)CNC(=O)c2ccc3nc[nH]c3c2)c1C	-0.8	67.6*	-0.3	3.3	10.7	50.6*	-3.2	Scp1 DSF=-1.2
CC(=O)c1ccc(OCCCC(=O)NCCc2ccccc2)cc1	-0.8	1.1	4.5	0.7	-0.9	·	·
CCCCC(=O)Nc1nc(C)c(-c2csc(Nc3cc(Cl)ccc3OC)n2)s1	-3.9	3.5	21.9	3.0	-16.1	·	·
O=C(NCC1CCCO1)c1nn2c(C(F)(F)F)cc(-c3ccc(Br)o3)nc2c1Br (stereo unspecified)	0.8	-3.8	-10.0	-0.1	-2.6	·	·
Cc1ccc(Cl)cc1NC(=O)C1C2CCC(O2)C1C(=O)O (stereo unspecified)	-0.5	-8.7	0.8	-1.9	9.5	·	·
COc1cc(/C=C2\C(=N)N3N=C(S(C)(=O)=O)SC3=NC2=O)ccc1OCCOc1ccc(C)cc1	8.6	67.1*	5.7	6.6	-4.7	36.3*	-15.9	Scp1 DSF=9.7*
COc1ccc2cc(C(=O)Nc3ccccc3)sc(=O)c2c1OC	8.0	36.3	-9.9	1.6	6.5	·	·
CCOc1ccccc1OCCCC(=O)NNC(=O)c1ccc(F)cc1	1.7	58.7*	0.1	-0.3	-0.7	-12.3	-17.0
Cc1ccc(S(=O)(=O)N(C)C)cc1NC(=O)c1cc(-c2ccco2)nc2ccccc12	-3.5	18.5	-7.0	1.7	6.3	·	·
CCOc1cc(/C=N/NC(=O)c2cc3c(ccc4ccccc43)o2)ccc1O	-0.2	-3.6	3.5	0.5	-3.6	·	·
CC(=O)Nc1ccc(S(=O)(=O)NCCSCc2ccco2)cc1	-1.1	3.1	15.5	1.7	-4.4	·	·
Cc1ccccc1C(=O)N(Cc1nc2ccccc2c(=O)[nH]1)C1CCCC1	-2.8	3.4	4.5	0.4	-1.4	·	·
CCOC(=O)C1CCN(C(=O)CCCCn2c(=O)[nH]c3ccccc3c2=O)CC1	-0.4	68.2*	-2.0	-0.1	1.6	-15.3	-6.8
Cc1cccc(-c2nc(S(=O)(=O)c3ccccc3)c(N3CCOCC3)o2)c1	-1.3	54.2*	6.2	0.6	-3.8	0.2	4.2
CCCCCN(C(=O)CSc1n[nH]c(-c2ccc(C)cc2)n1)c1c(N)n(CCCC)c(=O)[nH]c1=O	-2.3	-6.6	0.5	-7.8	4.2	·	·
COc1ccccc1-n1c2nc3ccccc3nc2c2c(=O)n(-c3cc(C)cc(C)c3)cnc21	2.9	6.4	-26.2	1.6	-2.4	·	·
CC(=O)Nc1ccc(S(=O)(=O)N2CCN(C(=O)c3ncoc3-c3ccccc3)CC2)cc1	-3.1	-0.6	1.3	-0.2	1.5	·	·
COc1ccc(/C=C2\SC(c3ccc(C)cc3)=NC2=O)cc1OC	-19.6	-3.0	-25.3	1.5	-7.7	·	·
C[N+]1=C(/C=C/Nc2ccccc2Cl)C(C)(C)c2ccccc21	1.1	99.1*	-6.0	0.0	0.3	78.8*	-15.3	Scp1 DSF=-12.3
CC1CC(C)CN(C(=O)COC(=O)/C=C/c2ccco2)C1 (stereo unspecified)	14.7	59.0*	-16.6	4.8	34.5	47.9*	-17.8	Scp1 DSF=-20.5
O=C(Nc1nnc([C@H]2C[C@H](O)[C@@H](CO)O2)s1)c1cccc(Oc2ccccc2)c1	-2.3	·	2.2	3.0	2.5	·	·
SMILES	STEP inh	Scp-1 inhibitor	SUMO1 PPI mod	LMPTP inh	DNMT1 inh	Scp1 confirm	Scp-1 MG ctr	others
O=C(O)CCc1ccc(-c2ccccc2)n1CC(=O)O	0.1	4.5	1.7	-0.5	0.1	·	·
NC(=O)c1cc([N+](=O)[O-])ccc1NCc1ccc(N)cc1	0.6	-8.6	-36.7	-0.2	-1.0	·	·
COc1ccc(-c2ccc(/C=N/NC(=O)c3cccnc3)o2)c([N+](=O)[O-])c1	32.4	96.2*	-14.2	52.7*	-0.9	81.9*	-11.8	Scp1 DSF=4.0
CCOc1cc(/C=N/N=C2/NC(=O)C(CC(=O)O)S2)ccc1OS(=O)(=O)c1ccc(C)cc1 (stereo unspecified)	3.9	-2.7	2.5	-0.5	-2.9	·	·
CCn1c(/C=C/c2cc[n+](C)cc2)nc2ccccc21	-3.2	101.8*	-33.8	-0.5	-6.4	11.7	-7.6
Cc1cccc(C(=O)Oc2ccc(/C=N/NC(=O)c3ccc(O)cc3)cc2)c1	-0.5	-7.1	-2.5	1.9	-5.2	·	·
CCC1SC2=NC(C)=C(C(=O)OCCOC)C(/C=C/c3ccccc3OC)N2C1=O (stereo unspecified)	-4.4	58.5*	2.2	0.6	-14.2	-35.1	-25.2
COC(=O)C(Cc1ccccc1)NC(=O)CNC(=O)c1ccc(Br)cc1 (stereo unspecified)	1.0	-3.1	-0.8	-0.1	0.4	·	·
CCN1C(=O)C(=O)N(CC(=O)N(C)CC(=O)Nc2ccccc2Cl)C1=O	-0.6	-0.8	-1.5	-1.1	-0.2	-4.7	-10.7
CCOC(=O)/C=C1\CN(Cc2cc(OC)c(OC)c(OC)c2)S(=O)(=O)c2ccc(C(F)(F)F)cc21	0.5	87.9*	0.2	3.1	9.3	57.4*	-24.1	Scp1 DSF=0.2
COc1ccc(NC(=O)/C(=C\c2ccc(F)cc2)NC(=O)c2ccco2)cc1	0.4	4.4	0.6	-1.2	1.8	·	·
CCNc1nc(NCC)n2c(SCC(=O)Nc3ccc(OC(F)F)cc3)nnc2n1	2.3	67.6*	20.0	4.3	49.4	39.0*	-11.2	Scp1 DSF=-12.6
Fc1ccccc1Sc1ccccc1CNC1=NCCN1	-3.3	97.4*	2.2	-1.4	0.1	84.0*	-14.8	Scp1 DSF=-13.8
O=C(Cn1cnc2sc(-c3ccccc3)cc2c1=O)NCCc1ccccc1	0.7	21.7	6.4	0.6	25.9	·	·
O=C(OCc1ccccc1)N1CCC2CC1c1ccc(N3CCN(Cc4ccc5c(c4)OCO5)CC3)cc12 (stereo unspecified)	-0.3	·	4.2	6.1	-4.3	·	·
COc1cccc(/C=C2/NC(=O)N(CC(=O)Nc3ccc(C)cc3)C2=O)c1OCc1cccc(C(=O)O)c1	11.0	79.2*	-30.8	1.5	0.8	71.5*	-19.7	Scp1 DSF=-0.9
CC1=NNC(=O)C1CCC(=O)N/N=C/c1ccc(Cl)cc1 (stereo unspecified)	5.3	-1.3	-0.8	1.2	1.8	·	·
CN1CCN(C(=S)C(=O)NCc2ccccc2)CC1	-0.8	-1.7	-4.1	-0.5	-3.0	·	·
Cc1cccc(NC(=O)C2CCCN2C(=O)NC2CCCCC2)c1 (stereo unspecified)	-2.7	-12.9	0.3	-0.7	2.5	·	·
